From ChEMBL document CHEMBL1126775, “A pharmacological, crystallographic, and quantum chemical study of new inotropic agents” (J Med Chem, 1993)
“And” between values parts separate entries of the source, which are not always exact repeats. Equal values may be shown once.

How the values were obtained:
[1] = species on record: Cavia porcellus; assay: Inotropic response in electrically driven left atrium from reserpine-treated guinea pig without VER at the concentration of 5 x 10 e-5 M; format: functional, Cardiac atrium
Procedure, shortened: (§1)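 Control arm without verapamil: left atrium from reserpinized guinea pigs (2 mg/kg ip, 48 and 24 h before), tyramine-unresponsive, paced at 1.5 Hz (3-ms pulses). Agents added cumulatively after 90 min equilibration, recorded 5 min each. Isometric developed tension as % increase over control; seven assays from seven experiments.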

[2] = species on record: Cavia porcellus; assay: Inotropic response in electrically driven left atrium from reserpine-treated guinea pig with VER (10 e-7) at the concentration of 10 e-5 M; format: functional, Cardiac atrium
Procedure, shortened: (§2)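 Left atrium from reserpine-treated guinea pigs (2 mg/kg ip, 48 and 24 h prior; tyramine 2 μg/mL check), paced at 1.5 Hz with 3-ms pulses. Verapamil 0.1 μM added 10 min before cumulative agent additions (5 min each), after 90 min equilibration. Isometric developed tension as % increase over control; seven assays from seven experiments.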

[3] = species on record: Cavia porcellus; assay: Effect on frequency rate of spontaneously beating atria from reserpine treated guinea pigs at the concentration of 10 e-3 M; format: functional
[4] = species on record: Cavia porcellus; assay: Inotropic response in electrically driven left atrium from reserpine-treated guinea pig with ADA (2 units/ml) at the concentration of 5 x 10 e-5 M; format: functional, Cardiac atrium
Procedure, shortened: (§3)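 Reserpinized guinea pigs (2 mg/kg ip, 48 and 24 h before death), tyramine-unresponsive atria. Electrically driven left atrium (1.5 Hz, 3-ms pulses, 0.5 g load) preincubated 20 min with adenosine deaminase after 90 min equilibration. Agents added cumulatively, 5 min per concentration. Developed tension recorded isometrically, % increase over control or % inhibition; six assays from six experiments, Student's t test.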

[5] = species on record: Cavia porcellus; assay: Inotropic effect in electrically driven left atrium from reserpine-treated guinea pig without 8-phenyl theophylline at the concentration of 5 x 10 e-5 M; format: functional, Cardiac atrium
Procedure, shortened: (§4)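 Paced left atrium from reserpine-pretreated, tyramine-unresponsive guinea pigs (0.5 g load, 1.5 Hz, 3-ms pulses). Cumulative additions of agent, 5 min each, with no 8-phenyltheophylline present. Developed tension as % increase over control. Mean ± SEM of six assays from six experiments; Student's t test against the 8-phenyltheophylline-treated preparations.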

[6] = species on record: Cavia porcellus; assay: Inotropic response in electrically driven left atrium from reserpine-treated guinea pig without VER at the concentration of 2 x 10 e-3 M; format: functional, Cardiac atrium; procedure, shortened: as §1
[7] = species on record: Cavia porcellus; assay: Inotropic response in electrically driven left atrium from reserpine-treated guinea pig with ADA (2 units/ml) at the concentration of 5 x 10 e-4 M; format: functional, Cardiac atrium; procedure, shortened: as §3
[8] = species on record: Cavia porcellus; assay: Effect on frequency rate of spontaneously beating atria from reserpine treated guinea pigs at the concentration of 10 e-5 M; format: functional
[9] = species on record: Cavia porcellus; assay: Inotropic response in electrically driven left atrium from reserpine-treated guinea pig with VER (10 e-7) at the concentration of 2 x 10 e-3 M; format: functional, Cardiac atrium; procedure, shortened: as §2
[10] = species on record: Cavia porcellus; assay: Effect on frequency rate of spontaneously beating atria from reserpine treated guinea pigs at the concentration of 2 x 10 e-3 M; format: functional
[11] = species on record: Cavia porcellus; assay: Inotropic effect in electrically driven left atrium from reserpine-treated guinea pig at the concentration of 10 e-3 M; format: functional, Cardiac atrium
Procedure, shortened: (§5)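 Atria from reserpine-pretreated guinea pigs (2 mg/kg ip, 48 and 24 h), tyramine-unresponsive only. Left atrium loaded 0.5 g, paced at 1.5 Hz with 3-ms square pulses at 10–20% above threshold. Equilibrated 90 min. Agents added cumulatively, 5 min per concentration. Isometric developed tension expressed as % increase over control.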

[12] = species on record: Cavia porcellus; assay: Effect on frequency rate of spontaneously beating atria from reserpine treated guinea pigs at the concentration of 10 e-4 M; format: functional
[13] = species on record: Cavia porcellus; assay: Inotropic response in electrically driven left atrium from reserpine-treated guinea pig without ADA at the concentration of 10 e-4 M; format: functional, Cardiac atrium
Procedure, shortened: (§6)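 Control arm: electrically driven left atrium (1.5 Hz, 3-ms pulses, 0.5 g load) from guinea pigs given reserpine 2 mg/kg ip at 48 and 24 h, tyramine-unresponsive; no adenosine deaminase. Cumulative additions after 90 min equilibration, 5 min per concentration. Isometric developed tension, % over control; six assays from six experiments.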

[14] = species on record: Cavia porcellus; assay: Inotropic response in electrically driven left atrium from reserpine-treated guinea pig without VER at the concentration of 10 e-5 M; format: functional, Cardiac atrium; procedure, shortened: as §1
[15] = species on record: Cavia porcellus; assay: Inotropic effect in electrically driven left atrium from reserpine-treated guinea pig at the concentration of 10 e-5 M; format: functional, Cardiac atrium; procedure, shortened: as §5
[16] = species on record: Cavia porcellus; assay: Inotropic effect in electrically driven left atrium from reserpine-treated guinea pig without 8-phenyl theophylline at the concentration of 5 x 10 e-4 M; format: functional, Cardiac atrium; procedure, shortened: as §4
[17] = species on record: Cavia porcellus; assay: Effect on contractile force of spontaneously beating atria from reserpine treated guinea pigs at the concentration of 5x 10 e-4 M; format: functional
[18] = species on record: Cavia porcellus; assay: Effect on contractile force of spontaneously beating atria from reserpine treated guinea pigs at the concentration of 10 e-4 M; format: functional
[19] = species on record: Cavia porcellus; assay: Effect on contractile force of spontaneously beating atria from reserpine treated guinea pigs at the concentration of 10 e-3 M; format: functional
[20] = species on record: Cavia porcellus; assay: Effect on frequency rate of spontaneously beating atria from reserpine treated guinea pigs at the concentration of 5 x 10 e-4 M; format: functional
[21] = Logarithm of the sum of contributions of each atom to the total lipophilicity of the molecule; format: physicochemical; settings: octanol/water
[22] = species on record: Cavia porcellus; assay: Inotropic response in electrically driven left atrium from reserpine-treated guinea pig with VER (10 e-7) at the concentration of 5 x 10 e-4 M; format: functional, Cardiac atrium; procedure, shortened: as §2
[23] = species on record: Cavia porcellus; assay: Inotropic response in electrically driven left atrium from reserpine-treated guinea pig without VER at the concentration of 5 x 10 e-4 M; format: functional, Cardiac atrium; procedure, shortened: as §1
[24] = species on record: Cavia porcellus; assay: Inotropic response in electrically driven left atrium from reserpine-treated guinea pig without ADA at the concentration of 10 e-5 M; format: functional, Cardiac atrium; procedure, shortened: as §6
[25] = species on record: Cavia porcellus; assay: Inotropic response in electrically driven left atrium from reserpine-treated guinea pig with VER (10 e-7) at the concentration of 5 x10 e-5 M; format: functional, Cardiac atrium; procedure, shortened: as §2
[26] = species on record: Cavia porcellus; assay: Inotropic effect in electrically driven left atrium from reserpine-treated guinea pig without 8-phenyl theophylline at the concentration of 10 e-5 M; format: functional, Cardiac atrium; procedure, shortened: as §4
[27] = species on record: Cavia porcellus; assay: Inotropic response in electrically driven left atrium from reserpine-treated guinea pig without ADA at the concentration of 10 e-3 M; format: functional, Cardiac atrium; procedure, shortened: as §6
[28] = species on record: Cavia porcellus; assay: Effect on contractile force of spontaneously beating atria from reserpine treated guinea pigs at the concentration of 2 x 10 e-3 M; format: functional
[29] = species on record: Cavia porcellus; assay: Inotropic effect in electrically driven left atrium from reserpine-treated guinea pig at the concentration of 5 x 10 e-5 M; format: functional, Cardiac atrium; procedure, shortened: as §5
[30] = species on record: Cavia porcellus; assay: Inotropic response in electrically driven left atrium from reserpine-treated guinea pig with ADA (2 units/ml) at the concentration of 10 e-3 M; format: functional, Cardiac atrium; procedure, shortened: as §3
[31] = species on record: Cavia porcellus; assay: Inotropic effect in electrically driven left atrium from reserpine-treated guinea pig without 8-phenyl theophylline at the concentration of 10 e-4 M; format: functional, Cardiac atrium; procedure, shortened: as §4
[32] = species on record: Cavia porcellus; assay: Inotropic response in electrically driven left atrium from reserpine-treated guinea pig without ADA at the concentration of 5 x 10 e-5 M; format: functional, Cardiac atrium; procedure, shortened: as §6
[33] = species on record: Cavia porcellus; assay: Inotropic effect in electrically driven left atrium from reserpine-treated guinea pig at the concentration of 10 e-4 M; format: functional, Cardiac atrium; procedure, shortened: as §5
[34] = species on record: Cavia porcellus; assay: Inotropic effect in electrically driven left atrium from reserpine-treated guinea pig without 8-phenyl theophylline at the concentration of 10 e-3 M; format: functional, Cardiac atrium; procedure, shortened: as §4
[35] = species on record: Cavia porcellus; assay: Inotropic effect in electrically driven left atrium from reserpine-treated guinea pig without 8-phenyl theophylline at the concentration of 2 x 10 e-3 M; format: functional, Cardiac atrium; procedure, shortened: as §4
[36] = species on record: Cavia porcellus; assay: Inotropic response in electrically driven left atrium from reserpine-treated guinea pig with ADA (2 units/ml) at the concentration of 10 e-4 M; format: functional, Cardiac atrium; procedure, shortened: as §3

Row | SMILES | Increase [1] | Increase [2] | Increase [3] | Increase [4] | Increase [5] | Increase [6] | Increase [7] | Increase [8] | Increase [9] | Increase [10] | Increase [11] | Increase [12] | Increase [13] | Increase [14] | Increase [15] | Increase [16] | Increase [17] | Increase [18] | Increase [19] | Increase [20] | other results
1 | CC(=O)c1cc(C#N)c(O)nc1C | 28.29% | 12.63% | 21.93% | 8.32% | 17.81% | 94.47% | 20.37% | 0.23% and 1.35% | 88.84% | 22.98% | 58.73% | 6.62% | 12.61% | 18.83% | 12.64% | 48.18% | 57.22% | 35.57% | 65.35% | 11.61% | logP [21]: -0.1; Increase [22]: 55.47%; Increase [23]: 62.96%; Increase [24]: 5.26%; Increase [25]: 19.5%; Increase [26]: 12.62%; Increase [27]: 42.05%; Increase [28]: 64.11%; Increase [29]: 25.17%; Increase [30]: 37.93%; Increase [31]: 28.87%; Increase [32]: 13.32%; Increase [33]: 38.06%; Increase [34]: 56.71%; Increase [35]: 62.73%; Increase [36]: 10.08%
2 | CC1CC(=O)c2ccc(O)nc2C1 (configuration not stated) | 11.6% | -0.32% | 19.68% | 5.52% | 18.83% | 75.51% | 14.35% | 2.63% and 3.21% | 43.8% | 26.44% | 48.86% | 3.29% | 27.6% | 5.76% | 6.31% | 38.88% | 39.48% | 28.89% | 46.09% | 13.45% | logP [21]: 0.45; Increase [22]: 14.7%; Increase [23]: 31.4%; Increase [24]: 15.78%; Increase [25]: 2.45%; Increase [26]: 4.64%; Increase [27]: 46.19%; Increase [28]: 80.98%; Increase [29]: 19.17%; Increase [30]: 20.63%; Increase [31]: 24.77%; Increase [32]: 25%; Increase [33]: 26.62%; Increase [34]: 56.72%; Increase [35]: 87.6%; Increase [36]: 9.12%
